Tests used:
[1] = system: Plasma; assay: Antiplatelet activity against citreated rabbit platelet-rich plasma assessed as ADP-induced platelet aggregation at 150 uM by turbidimetric method; format: functional, Oryctolagus cuniculus
In short: (§1)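 PRP stirred at 900 rpm, 37 °C, 1 min; compound 150 µM or DMSO vehicle (0.5% v/v) added 1 min before agonist: ADP 5 µM, collagen 5 µg/mL, thrombin 2 nM or arachidonic acid 100 µM. Aggregation read turbidimetrically (Born method).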

[2] = system: Plasma; assay: Antiplatelet activity against citreated rabbit platelet-rich plasma assessed as inhibition of collagen-induced platelet aggregation at 150 uM by turbidimetric method; format: functional; conditions: Oryctolagus cuniculus; in short: as §1
[3] = system: Plasma; assay: Antiplatelet activity against citreated rabbit platelet-rich plasma assessed as inhibition of thrombin-induced platelet aggregation at 150 uM by turbidimetric method; format: functional; conditions: Oryctolagus cuniculus; in short: as §1
[4] = system: Plasma; assay: Antiplatelet activity against citreated rabbit platelet-rich plasma assessed as thrombin-induced platelet aggregation at 150 uM by turbidimetric method; format: functional, Oryctolagus cuniculus; in short: as §1
[5] = system: Plasma; assay: Antiplatelet activity against citreated rabbit platelet-rich plasma assessed as inhibition of ADP-induced platelet aggregation at 150 uM by turbidimetric method; format: functional; conditions: Oryctolagus cuniculus; in short: as §1
[6] = system: Plasma; assay: Antiplatelet activity against citreated rabbit platelet-rich plasma assessed as collagen-induced platelet aggregation at 150 uM by turbidimetric method; format: functional, Oryctolagus cuniculus; in short: as §1
[7] = system: Mus musculus; assay: Antithrombotic activity against thrombin-induced pulmonary thromboembolism in mouse model assessed as survival at 100 umol/kg, po after 15 mins; format: functional; conditions: 0.25 h
[8] = system: Plasma; assay: Antiplatelet activity against citreated rabbit platelet-rich plasma assessed as inhibition of arachidonic acid-induced platelet aggregation at 150 uM by turbidimetric method; format: functional; conditions: Oryctolagus cuniculus; in short: as §1

SMILES | Activity [1] [%] | inhibition at 150 µM [2] [%] | inhibition at 150 µM [3] [%] | Activity [4] [%] | inhibition at 150 µM [5] [%] | Activity [6] [%] | survival at 100 µmol/kg [7] [%] | inhibition at 150 µM [8] [%]
Cc1cc2c(cc1S(=O)(=O)Oc1ccc(C(=O)N/N=C\c3ccc(C(=O)O)cc3)cc1)OCO2 | 100 | 25 | 100 | 0 | 0 | 59 | 80 | 90.8
Cc1cc2c(cc1S(=O)(=O)Oc1ccccc1C(=O)N/N=C\c1ccc(C(=O)O)cc1)OCO2 | 100 | 0 | 80 | 11.9 | 0 | 100 | 80 | 0
Cc1cc2c(cc1S(=O)(=O)Oc1cccc(/C=N/NC(=O)c3ccncc3)c1)OCO2 | 63.3 | 100 | 1.3 | 58.7 | 22 | 0 | – | 94.8
Cc1cc2c(cc1S(=O)(=O)Oc1cccc(C(=O)N/N=C\c3ccc(C#N)cc3)c1)OCO2 | 54.9 | 100 | 2 | 58.3 | 32 | 0 | – | 100
Cc1cc2c(cc1S(=O)(=O)Oc1cccc(C(=O)N/N=C\c3ccc(C(=O)O)cc3)c1)OCO2 | 100 | 0 | 95 | 2.9 | 0 | 100 | 53.3 | 0
Cc1cc2c(cc1S(=O)(=O)Oc1cccc(C(=O)N/N=C\c3ccc([N+](=O)[O-])cc3)c1)OCO2 | 100 | 11.5 | 3 | 57.7 | 0 | 69.6 | – | 81.5
Cc1cc2c(cc1S(=O)(=O)Oc1cccc(C(=O)N/N=C\c3ccncc3)c1)OCO2 | 100 | 25 | 72.5 | 16.4 | 0 | 59 | 33.3 | 82
Cc1cc2c(cc1S(=O)(=O)Oc1cccc(C(=O)N/N=C\c3ccccc3)c1)OCO2 | 100 | 42 | 0 | 100 | 0 | 45.6 | – | 97
Cc1cc2c(cc1S(=O)(=O)Oc1cccc(C(=O)N/N=C\c3ccc(N)cc3)c1)OCO2 | 100 | 37.5 | 2.2 | 58.2 | 0 | 49.2 | – | 80
Cc1cc2c(cc1S(=O)(=O)Oc1cccc(C(=O)N/N=C\c3ccc(/C(N)=N\O)cc3)c1)OCO2 | 58.7 | 100 | 81 | 11.3 | 36 | 0 | – | 100
CC(=O)Oc1ccccc1C(=O)O [ASPIRIN] | 74.8 | 77.7 | 82.7 | 10.3 | 7.9 | 17.5 | – | 71.6

— ChEMBL document CHEMBL1149777, “Synthesis and anti-platelet activity of novel arylsulfonate--acylhydrazone derivatives, designed as antithrombotic candidates” (2008)
